In brackets after ≈: the same amount, converted by molar mass. Activity calls are given as the source filed them. The calls are words filed in the database; no cut-off is given here.
Tests used:
[1] = test system: Staphylococcus epidermidis; test: Antibiofilm activity against methicillin-resistant Staphylococcus epidermidis ATCC 35984 biofilms assessed as reduction of viable biofilm cells at MBEC measured by CBD assay; assay type: functional
Procedure, shortened: (§1)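 After the Calgary biofilm device assay, treated and untreated pegs were removed, sonicated 30 min in PBS and plated for CFU per peg. Log10 reduction of viable biofilm cells at the MBEC determined by comparison with untreated pegs. At least three independent experiments.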

HeLa = test: Cytotoxicity against human HeLa cells assessed as reduction in cell viability incubated for 24 hrs by LDH release assay; assay type: toxicity, cell-based
Procedure, shortened: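 HeLa cells in DMEM with 10% FBS, treated at 70–80% confluence with 25, 50 and 100 μM for 24 h. LDH in supernatant measured by 30 min reaction at room temperature, then stop solution and absorbance at 490 nm. Controls: 2% Triton X-100 (maximum), medium only, DMSO vehicle. Three independent experiments.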

Staphylococcus aureus [2] = test: Antibacterial activity against methicillin-resistant Staphylococcus aureus BAA-44 assessed as bacterial growth inhibition incubated for 16 hrs by broth microdilution susceptibility test; assay type: functional
Procedure, shortened: (§2)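 CLSI broth microdilution with 11 twofold dilutions (0.05–50 μM). Medium was LB for the staphylococci and BHI for VRE 700221. About 10^5 cells per well from a log-phase culture. […] DMSO vehicle up to 0.5% v/v. At least three independent experiments.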

Staphylococcus aureus [3] = test: Antibacterial activity against methicillin-resistant Staphylococcus aureus 156 assessed as bacterial growth inhibition; assay type: functional
Staphylococcus aureus [4] = test: Antibacterial activity against methicillin-resistant Staphylococcus aureus 138 assessed as bacterial growth inhibition; assay type: functional
Erythrocyte = test: Hemolytic activity against human RBC at 200 uM measured after 1 hr; assay type: toxicity, cell-based
Procedure, shortened: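 2% hRBCs exposed to compound at 200 μM final, added from DMSO stock, for 1 h at 37 °C. Supernatant OD read at 405 nm. Hemolysis normalized between DMSO (0%) and Triton X (100%); three independent experiments.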

Enterococcus faecium [5] = test: Bactericidal activity against methicillin-resistant vancomycin-resistant Enterococcus faecium ATCC 700221 planktonic cells assessed as planktonic eradication incubated for 24 hrs followed by incubation for overnight in fresh medium by Calgary biofilm device assay; assay type: functional
Procedure, shortened: (§3)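 Calgary biofilm device. Biofilms grown 24 h at 37 °C in TSB with 0.5% glucose, then challenged 24 h with twofold compound dilutions. 20 μL of challenge medium transferred into fresh TSB with 0.5% glucose and incubated overnight at 37 °C. MBC is the concentration with no visible turbidity. At least three independent experiments.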

J774 = test: Cytotoxicity against mouse J774 cells assessed as reduction in cell viability […] by Alamar blue assay; assay type: toxicity, cell-based
[6] = test system: Mycobacterium tuberculosis; test: Antibacterial activity against Mycobacterium tuberculosis CDC1551 assessed as bacterial growth inhibition incubated for 5 days by luminescence based analysis; assay type: functional; conditions: CDC1551, 120 h, time 5 day
Procedure, shortened: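 Bioluminescent Mtb-lux CDC1551 reporter grown in Middlebrook 7H9 with 0.05% Tween 80, 10% OADC and kanamycin to OD600 0.4–0.8, then diluted to OD600 0.02. Added to twofold drug dilutions (0.003–200 μM). Incubated 5 days at 37 °C, 5% CO2. Luminescence read against 1% DMSO and 10 μM rifampicin controls to give % growth inhibition. MIC taken from a modified Gompertz fit.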

Enterococcus faecium [7] = test: Antibacterial activity against vancomycin-resistant Enterococcus faecium ATCC 700221 assessed as bacterial growth inhibition incubated for 16 hrs by broth microdilution susceptibility test; assay type: functional; procedure, shortened: as §2
Enterococcus faecium [8] = test: Antibiofilm activity against methicillin-resistant vancomycin-resistant Enterococcus faecium ATCC 700221 biofilms assessed as biofilm eradication incubated for 24 hrs followed by incubation for 24 hrs in fresh medium by Calgary biofilm device assay; assay type: functional
Procedure, shortened: (§4)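 Calgary biofilm device. Mid-log culture diluted 1000-fold in TSB with 0.5% glucose; biofilms grown on pegs 24 h at 37 °C. Pegs washed and challenged with twofold compound dilutions for 24 h at 37 °C, then moved to fresh medium for 24 h. MBEC is the lowest concentration leaving wells non-turbid. At least three independent experiments.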

[9] = test system: Staphylococcus epidermidis; test: Antibiofilm activity against methicillin-resistant Staphylococcus epidermidis ATCC 35984 biofilms assessed as reduction of viable biofilm cells at 3.13 uM measured by CBD assay; assay type: functional
[10] = test system: Staphylococcus epidermidis; test: Antibiofilm activity against methicillin-resistant Staphylococcus epidermidis ATCC 35984 biofilms assessed as biofilm eradication incubated for 24 hrs followed by incubation for 24 hrs in fresh medium by Calgary biofilm device assay; assay type: functional; procedure, shortened: as §4
Enterococcus faecalis [11] = test: Bactericidal activity against […] Enterococcus faecalis OG1RF ATCC 47077 planktonic cells assessed as planktonic eradication incubated for 24 hrs followed by incubation for overnight in fresh medium by Calgary biofilm device assay; assay type: functional
Procedure, shortened: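 Calgary biofilm device in BHI. Biofilms grown 24 h at 37 °C and challenged 24 h with twofold compound dilutions. Challenge medium subcultured 1:10 into fresh BHI overnight at 37 °C. MBC is the concentration with no turbidity. At least three independent experiments.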

Staphylococcus aureus [12] = test: Antibacterial activity against methicillin-resistant Staphylococcus aureus 147 assessed as bacterial growth inhibition; assay type: functional
[13] = test system: Mycobacterium tuberculosis; test: Antibacterial activity against Mycobacterium tuberculosis H37Ra ATCC 25177 assessed as bacterial growth inhibition incubated for 7 days by absorbance based analysis; assay type: functional; conditions: H37Ra ATCC 25177, 168 h, time 7 day
Procedure, shortened: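 H37Ra grown 2 weeks in Middlebrook 7H9, then diluted to OD600 0.01. Compounds added in twofold dilutions, final 0.024–50 μM, with 0.5% DMSO and streptomycin as positive control. Incubated 7 days at 37 °C. MIC is the lowest concentration with no growth, with OD600 recorded. At least three independent experiments.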

HepG2 = test: Cytotoxicity against human HepG2 cells assessed as reduction in cell viability […] by Alamar blue assay; assay type: toxicity, cell-based
Staphylococcus aureus [14] = test: Antibiofilm activity against methicillin-resistant Staphylococcus aureus BAA-1707 biofilms assessed as biofilm eradication incubated for 24 hrs followed by incubation for 24 hrs in fresh medium by Calgary biofilm device assay; assay type: functional; procedure, shortened: as §4
Staphylococcus aureus [15] = test: Antibiofilm activity against methicillin-resistant Staphylococcus aureus BAA-1707 biofilms assessed as biofilm killing at MBEC measured by CBD assay; assay type: functional
[16] = Dissociation constant, pKa of the compound at 125 uM by UV-vis spectrophotometric analysis; assay type: physicochemical
Procedure, shortened: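 Compound at 125 μM final in phosphate buffers (KH₂PO₄/Na₂HPO₄) in 1:1 water/methanol, pH 4.07–9.66; ammonium hydroxide added for pH above 9.80. UV-vis scans 200–800 nm to find λmax of phenol and phenolate forms. Absorbance at each λmax plotted against pH.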

Staphylococcus aureus [17] = test: Antibacterial activity against methicillin-resistant Staphylococcus aureus 129 assessed as bacterial growth inhibition; assay type: functional
[18] = Binding affinity to Fe2+ assessed as compound-Fe2+ complex formation by UV-vis spectroscopy
Staphylococcus aureus [19] = test: Bactericidal activity against methicillin-resistant Staphylococcus aureus BAA-1707 planktonic cells assessed as planktonic eradication incubated for 24 hrs followed by incubation for overnight in fresh medium by Calgary biofilm device assay; assay type: functional; procedure, shortened: as §3
Staphylococcus aureus [20] = test: Antibacterial activity against methicillin-resistant Staphylococcus aureus clinical isolate 2 assessed as bacterial growth inhibition; assay type: functional
[21] = test system: Staphylococcus epidermidis; test: Antibacterial activity against methicillin-resistant Staphylococcus epidermidis ATCC 35984 assessed as bacterial growth inhibition incubated for 16 hrs by broth microdilution susceptibility test; assay type: functional
Procedure, shortened: (§5)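 CLSI broth microdilution with 11 twofold dilutions (0.05–50 μM). About 10^5 cells per well from a log-phase culture. DMSO vehicle up to 0.5% v/v. At least three independent experiments.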

[22] = test system: Staphylococcus epidermidis; test: Antibiofilm activity against methicillin-resistant Staphylococcus epidermidis ATCC 35984 biofilms assessed as biofilm killing at 3.13 uM measured by CBD assay; assay type: functional
Staphylococcus aureus [23] = test: Antibacterial activity against methicillin-resistant Staphylococcus aureus BAA-1707 assessed as bacterial growth inhibition incubated for 16 hrs by broth microdilution susceptibility test; assay type: functional; procedure, shortened: as §5
[24] = test system: Staphylococcus epidermidis; test: Bactericidal activity against methicillin-resistant Staphylococcus epidermidis ATCC 35984 planktonic cells assessed as planktonic eradication incubated for 24 hrs followed by incubation for overnight in fresh medium by Calgary biofilm device assay; assay type: functional; procedure, shortened: as §3
Staphylococcus aureus [25] = test: Antibiofilm activity against methicillin-resistant Staphylococcus aureus BAA-1707 biofilms assessed as reduction of viable biofilm cells at MBEC measured by CBD assay; assay type: functional; procedure, shortened: as §1
Enterococcus faecalis [26] = test: Antibacterial activity against Enterococcus faecalis OG1RF ATCC 47077 assessed as bacterial growth inhibition incubated for 16 hrs by broth microdilution susceptibility test; assay type: functional
Staphylococcus aureus [27] = test: Antibacterial activity against methicillin-resistant Staphylococcus aureus clinical isolate 1 assessed as bacterial growth inhibition; assay type: functional

Which Activity [1] does the source give for `Oc1c(Br)c(Cl)c(Br)c2nc3c(Cl)cc(Cl)cc3nc12` here?
The Activity was 3.18 log10CFU.

And the IC50 (HeLa)?
The IC50 was > 100 µM.

What about the MIC (Staphylococcus aureus [2]) of the same molecule?
Its MIC is 0.15 µM (≈ 0.0686 µg/mL).

And the MIC (Staphylococcus aureus [3])?
The MIC was 0.47 µM (≈ 0.215 µg/mL).

What about the MIC (Staphylococcus aureus [4]) of the same molecule?
The MIC was 0.47 µM (≈ 0.215 µg/mL).

And the Activity (Erythrocyte)?
Its Activity is “<= 1%”.

What about the MBC (Enterococcus faecium [5]) of the same molecule?
Its MBC is 0.39 µM (≈ 0.178 µg/mL).

And the IC50 (J774)?
Its IC50 is > 200 µM.

And the MIC [6]?
Its MIC is 0.8 µM (≈ 0.366 µg/mL).

What about the MIC (Enterococcus faecium [7]) of the same molecule?
The MIC was 0.08 µM (≈ 0.0366 µg/mL).

And the MBEC (Enterococcus faecium [8])?
Its MBEC is 0.2 µM.

What about the Activity [9] of the same molecule?
The Activity was 5 log10CFU.

What about the MBEC [10] of the same molecule?
Its MBEC is 0.3 µM.

What about the MBC (Enterococcus faecalis [11]) of the same molecule?
Its MBC is 3.13 µM (≈ 1.43 µg/mL).

And the MIC (Staphylococcus aureus [12])?
The MIC was 0.47 µM (≈ 0.215 µg/mL).

What about the MIC [13] of the same molecule?
The MIC was 6.25 µM (≈ 2.86 µg/mL).

What about the IC50 (HepG2) of the same molecule?
Its IC50 is > 200 µM.

And the MBEC (Staphylococcus aureus [14])?
The MBEC was 3.13 µM.

What about the Activity (Staphylococcus aureus [15]) of the same molecule?
Its Activity is 99.9%.

What about the pKa at 125 µM [16] of the same molecule?
Its pKa at 125 µM is 6.07.

And the MIC (Staphylococcus aureus [17])?
Its MIC is 0.47 µM (≈ 0.215 µg/mL).

And the Activity [18]?
Its Activity is “Active”.

What about the MBC (Staphylococcus aureus [19]) of the same molecule?
Its MBC is 1.56 µM (≈ 0.713 µg/mL).

What about the MIC (Staphylococcus aureus [20]) of the same molecule?
Its MIC is 0.47 µM (≈ 0.215 µg/mL).

What about the MIC [21] of the same molecule?
The MIC was ≤ 0.05 µM.

What about the Activity [22] of the same molecule?
The Activity was 99.999%.

And the MIC (Staphylococcus aureus [23])?
The MIC was 0.59 µM (≈ 0.27 µg/mL).

What about the MBC [24] of the same molecule?
The MBC was 0.59 µM (≈ 0.27 µg/mL).

What about the Activity (Staphylococcus aureus [25]) of the same molecule?
Its Activity is 3.03 log10CFU.

What about the MIC (Enterococcus faecalis [26]) of the same molecule?
Its MIC is 0.3 µM (≈ 0.137 µg/mL).

And the MIC (Staphylococcus aureus [27])?
The MIC was 0.47 µM (≈ 0.215 µg/mL).
